{"data": "Published values gathered from unrelated publications", "target": "Fibroblast growth factor receptor 4 (FGFR4, Homo sapiens, UniProt P22455)", "note": "Each line is one published result; the experiments were not run side by side."}
{"Structure (SMILES)": "N#CC1(c2ccccn2)CCN(Cc2cc(C(=O)N3CCCC3)c(=O)n3ccccc23)CC1", "assay": "cell-free assay, competition with immobilised ligand", "setting": "1 µM", "remaining binding": "90%"}
{"Structure (SMILES)": "Nc1ncc2c(n1)-c1c([nH]c3ccc(C#CC4CC4)cc13)CCCC2", "assay": "binding, competition with immobilised ligand", "setting": "1 µM", "remaining binding": "98%"}
{"Structure (SMILES)": "CCOCCn1cc(C(=O)Nc2ccc(-n3nc(-c4cccnc4)cc3C(F)(F)F)cn2)ccc1=O", "assay": "cell-free assay, competition with immobilised ligand", "setting": "1 µM", "remaining binding": "100%"}
{"Structure (SMILES)": "CCN1CCN(Cc2ccc(C(=O)Nc3ccc(C)c(Oc4ccc5c(c4)CC(=O)N5)c3)cc2C(F)(F)F)CC1", "assay": "binding, competition with immobilised ligand", "setting": "1 µM", "remaining binding": "100%"}
{"Structure (SMILES)": "COc1ccnn2ncc(-c3ccnc(N(C)C)n3)c12", "assay": "binding", "setting": "1 µM", "remaining binding": "100%"}
{"Structure (SMILES)": "CS(=O)(=O)NCC[C@H](NC(=O)c1cncc2c1cnn2-c1ccc(F)cc1)c1ccnc(S(C)(=O)=O)c1", "assay": "cell-free assay, competition with immobilised ligand", "setting": "1 µM", "remaining binding": "100%"}
{"Structure (SMILES)": "Cc1cnc(Nc2ccc(C(=O)N3CCC(N4CCCC4)CC3)cc2)nc1-c1cc2ccccc2s1", "assay": "binding, competition with immobilised ligand", "setting": "1 µM", "remaining binding": "76%"}
{"Structure (SMILES)": "C[C@@H]1CN(c2cc(-c3nn(C)c4ccc(OC5(C)CC5)cc34)ncn2)C[C@H](C)O1", "assay": "cell-free assay, competition with immobilised ligand", "setting": "1 µM", "remaining binding": "100%"}
{"Structure (SMILES)": "O=C(c1ccc(Nc2ncc(Cl)c(-c3ccc(Cl)s3)n2)cc1)N1CCC(N2CCCC2)CC1", "assay": "binding, competition with immobilised ligand", "setting": "1 µM", "remaining binding": "60%"}
{"Structure (SMILES)": "Cc1c(C(=O)O)cc(-c2ccc(C3CCNCC3)cc2)c2ccc(-c3ccc(C(F)(F)F)cc3)cc12", "assay": "cell-free assay, competition with immobilised ligand", "setting": "1 µM", "remaining binding": "100%"}
{"Structure (SMILES)": "C[C@@H]1CCN(c2nccc(-c3cnn4ncccc34)n2)C1", "assay": "binding", "setting": "1 µM", "remaining binding": "100%"}
{"Structure (SMILES)": "CN(C(=O)c1ccccc1)c1cc(N(C)c2ccc3c(c2)CCc2ccc(C(=O)NCCN4CCOCC4)cc2C3=O)ccc1F", "assay": "cell-free assay, competition with immobilised ligand", "setting": "1 µM", "remaining binding": "100%"}
{"Structure (SMILES)": "Cc1cnn2ncc(-c3ccnc(N(C)C)n3)c2c1", "assay": "binding", "setting": "1 µM", "remaining binding": "97%"}
{"Structure (SMILES)": "C[C@@H](c1ccc(-n2cnc3c(N)ncnc32)cc1)N1CCc2nn(C)c(Cc3ccccc3)c2C1=O", "assay": "binding, competition with immobilised ligand", "setting": "0.1 µM", "remaining binding": "97%"}
{"Structure (SMILES)": "N[C@H]1CCN(c2nccc(-c3cnn4ncccc34)n2)C1", "assay": "binding", "setting": "1 µM", "remaining binding": "100%"}
{"Structure (SMILES)": "CN([C@@H]1CCc2c(CC(=O)O)c3cc(S(C)(=O)=O)ccc3n2C1)S(=O)(=O)c1ccc(F)cc1", "assay": "cell-free assay, competition with immobilised ligand", "setting": "1 µM", "remaining binding": "99%"}
{"Structure (SMILES)": "CC1CCCN1c1nccc(-c2cnn3ncccc23)n1 (stereo not shown)", "assay": "binding", "setting": "1 µM", "remaining binding": "100%"}
{"Structure (SMILES)": "O=C(c1ccc(Nc2ncc(Cl)c(-c3cc4ccccc4s3)n2)cc1)N1CCC(N2CCCC2)CC1", "assay": "binding, competition with immobilised ligand", "setting": "1 µM", "remaining binding": "77%"}
{"Structure (SMILES)": "CN(C)c1nccc(-c2cnn3ncccc23)n1", "assay": "binding", "setting": "1 µM", "remaining binding": "100%"}
{"Structure (SMILES)": "O=C(NCC1CCOCC1)c1n[nH]cc1NC(=O)c1c(F)cccc1F", "assay": "binding, competition with immobilised ligand", "setting": "1 µM", "remaining binding": "100%"}
{"Structure (SMILES)": "CN(C)c1ncc(F)c(-c2cnn3ncccc23)n1", "assay": "binding", "setting": "1 µM", "remaining binding": "100%"}
{"Structure (SMILES)": "COc1cnc(Nc2cccc(S(N)(=O)=O)c2)nc1N1CCN(c2ccccc2)C(=O)C1", "assay": "binding, competition with immobilised ligand", "setting": "1 µM", "remaining binding": "100%"}
